In brackets after ≈: the same amount, converted by molar mass.
Key:
Format in all cases: functional
Escherichia coli [1] = assay: Antibacterial activity against Escherichia coli 3350 after 16 to 20 hrs by microbroth dilution method
Method in brief: (§1)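 CLSI broth microdilution in Mueller-Hinton broth. Compounds were dissolved in 100% DMSO and serially two-fold diluted to cover 0.12 to >256 mg/L. An equal volume of inoculum at 1 × 10⁶ CFU/mL was added, then plates were incubated at 35 °C for 16–20 h. MIC was the lowest concentration with no visible growth. DMSO and uninoculated-medium controls were run in parallel.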

Streptococcus pyogenes [2] = assay: Antibacterial activity against erythromycin-resistant Streptococcus pyogenes 24 after 16 to 20 hrs by microbroth dilution method
Method in brief: (§2)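 CLSI broth microdilution in Mueller-Hinton broth. Compound stocks in 100% DMSO, serially diluted two-fold to 0.12->256 mg/L. An equal volume of inoculum at 1 x 10⁶ CFU/mL was added to each well. Plates were incubated 16-20 h at 35 °C. MIC (mg/L) was taken as the lowest concentration with no visible growth. DMSO and uninoculated-medium controls were run in parallel.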

Streptococcus pyogenes [3] = assay: Antibacterial activity against erythromycin-resistant Streptococcus pyogenes 47 after 16 to 20 hrs by microbroth dilution method; method in brief: as §2
Serratia marcescens = assay: Antibacterial activity against Serratia marcescens Mel 522 after 16 to 20 hrs by microbroth dilution method; method in brief: as §1
Streptococcus pyogenes [4] = assay: Antibacterial activity against erythromycin-sensitive Streptococcus pyogenes 9 after 16 to 20 hrs by microbroth dilution method; method in brief: as §1
Escherichia coli [5] = assay: Antibacterial activity against Escherichia coli ATCC 25922 after 16 to 20 hrs by microbroth dilution method; method in brief: as §1
Streptococcus pyogenes [6] = assay: Antibacterial activity against erythromycin-sensitive Streptococcus pyogenes 12 after 16 to 20 hrs by microbroth dilution method; method in brief: as §1
Streptococcus pneumoniae = assay: Antibacterial activity against Streptococcus pneumoniae PEN-1 after 16 to 20 hrs by microbroth dilution method; conditions: PEN I; method in brief: as §1
Staphylococcus aureus [7] = assay: Antibacterial activity against methicillin-resistant Staphylococcus aureus C530 after 16 to 20 hrs by microbroth dilution method; method in brief: as §2
Staphylococcus aureus [8] = assay: Antibacterial activity against methicillin-sensitive Staphylococcus aureus ATCC 25923 after 16 to 20 hrs by microbroth dilution method; method in brief: as §1
Streptococcus pyogenes [9] = assay: Antibacterial activity against erythromycin-sensitive Streptococcus pyogenes 3 after 16 to 20 hrs by microbroth dilution method; method in brief: as §1
Streptococcus pyogenes [10] = assay: Antibacterial activity against Streptococcus pyogenes ATCC 19615 after 16 to 20 hrs by microbroth dilution method; method in brief: as §2
Streptococcus pyogenes [11] = assay: Antibacterial activity against erythromycin-resistant Streptococcus pyogenes 6 after 16 to 20 hrs by microbroth dilution method; method in brief: as §2
Staphylococcus aureus [12] = assay: Antibacterial activity against methicillin-sensitive Staphylococcus aureus ATCC 29213 after 16 to 20 hrs by microbroth dilution method; method in brief: as §1
Staphylococcus aureus [13] = assay: Antibacterial activity against methicillin-resistant glycopeptide-intermediate Staphylococcus aureus Mu50 after 16 to 20 hrs by microbroth dilution method; method in brief: as §2
Staphylococcus aureus [14] = assay: Antibacterial activity against Staphylococcus aureus ATCC 43300 after 16 to 20 hrs by microbroth dilution method; method in brief: as §1
Streptococcus pyogenes [15] = assay: Antibacterial activity against compound-resistant Streptococcus pyogenes 24 after 16 to 20 hrs by microbroth dilution method; method in brief: as §2
Streptococcus pyogenes [16] = assay: Antibacterial activity against compound-resistant Streptococcus pyogenes 47 after 16 to 20 hrs by microbroth dilution method; method in brief: as §2

Structure (SMILES) | MIC (Escherichia coli [1]) [µg/mL] | MIC (Streptococcus pyogenes [2]) [µg/mL] | MIC (Streptococcus pyogenes [3]) [µg/mL] | MIC (Serratia marcescens) [µg/mL] | MIC (Streptococcus pyogenes [4]) [µg/mL] | MIC (Escherichia coli [5]) [µg/mL] | MIC (Streptococcus pyogenes [6]) [µg/mL] | MIC (Streptococcus pneumoniae) [µg/mL] | MIC (Staphylococcus aureus [7]) [µg/mL] | MIC (Staphylococcus aureus [8]) [µg/mL] | MIC (Streptococcus pyogenes [9]) [µg/mL] | MIC (Streptococcus pyogenes [10]) [µg/mL] | MIC (Streptococcus pyogenes [11]) [µg/mL] | MIC (Staphylococcus aureus [12]) [µg/mL] | MIC (Staphylococcus aureus [13]) [µg/mL] | MIC (Staphylococcus aureus [14]) [µg/mL] | MIC (Streptococcus pyogenes [15]) [µg/mL] | MIC (Streptococcus pyogenes [16]) [µg/mL]
NC(=O)c1noc(-c2ccc(N3CCOCC3)c(F)c2)n1 | 128 (≈ 438 µM) | 128 (≈ 438 µM) | > 256 | 128 (≈ 438 µM) | > 256 | 128 (≈ 438 µM) | 128 (≈ 438 µM) | > 256 | > 256 | > 256 | 128 (≈ 438 µM) | 128 (≈ 438 µM) | 128 (≈ 438 µM) | > 256 | > 256 | > 256 |  | 
NC(=O)c1noc(-c2cc(F)c(N3CCOCC3)c(F)c2)n1 | 128 (≈ 413 µM) | > 256 | 128 (≈ 413 µM) | > 256 | > 256 | 128 (≈ 413 µM) | > 256 | > 256 | > 256 | > 256 | > 256 | 128 (≈ 413 µM) | 128 (≈ 413 µM) | > 256 | > 256 | > 256 |  | 
NC(=O)c1noc(-c2cc(F)c(N3CCOCC3)c(F)c2F)n1 | 128 (≈ 390 µM) | > 256 | 128 (≈ 390 µM) | > 256 | > 256 | 128 (≈ 390 µM) | > 256 | > 256 | > 256 | > 256 | > 256 | 128 (≈ 390 µM) | 128 (≈ 390 µM) | > 256 | > 256 | > 256 |  | 
NC(=O)c1noc(-c2c(F)c(F)c(N3CCOCC3)c(F)c2F)n1 | > 256 | > 256 | > 256 | > 256 | > 256 | 128 (≈ 370 µM) | > 256 | > 256 | > 256 | > 256 | > 256 | > 256 | > 256 | > 256 | > 256 | > 256 |  | 
CO/N=C(\C(=O)N[C@@H]1C(=O)N2C(C(=O)O)=C(CSc3nc(=O)c(O)nn3C)CS[C@H]12)c1csc(N)n1 [CEFTRIAXONE] | 4 (≈ 7.21 µM) | < 0.12 | < 0.12 | < 0.12 | < 0.12 | 0.12 (≈ 0.216 µM) | < 0.12 | 0.12 (≈ 0.216 µM) | > 256 | 1 (≈ 1.8 µM) | < 0.12 | < 0.12 | < 0.12 | 4 (≈ 7.21 µM) | 4 (≈ 7.21 µM) | 8 (≈ 14.4 µM) |  | 
CC[C@H]1OC(=O)[C@H](C)[C@@H](O[C@H]2C[C@@](C)(OC)[C@@H](O)[C@H](C)O2)[C@H](C)[C@@H](O[C@@H]2O[C@H](C)C[C@H](N(C)C)[C@H]2O)[C@](C)(O)C[C@@H](C)C(=O)[C@H](C)[C@@H](O)[C@]1(C)O [ERYTHROMYCIN] |  |  |  |  |  |  |  |  |  |  |  |  |  |  |  |  | > 256 | > 256
CC(=O)NC[C@H]1CN(c2ccc(N3CCOCC3)c(F)c2)C(=O)O1 [LINEZOLID] | > 256 | 0.12 (≈ 0.356 µM) | 1 (≈ 2.96 µM) | 128 (≈ 379 µM) | 1 (≈ 2.96 µM) | 4 (≈ 11.9 µM) | 0.25 (≈ 0.741 µM) |  |  | 1 (≈ 2.96 µM) | 1 (≈ 2.96 µM) | 1 (≈ 2.96 µM) | 0.12 (≈ 0.356 µM) |  |  |  |  | 
